Read-outs that look alike come from different tables or passages of the source.

The text below walks through data of article PMC5600292 (Biochimica et biophysica acta, 2017).

The target in experiment [1] is T1, human recombinant thrombin L99A (Homo sapiens, UniProt P00734, L459A). The experiment in a line: HPLC-based kinetic assay of FXIII AP hydrolysis, L99A thrombin. Type of experiment: biochemical. The following applies: L99A IIa, HPLC assay, pH 7.4, 25 °C, average of at least three independent experiments ± SEM. In short, it runs like this: (§1)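 Synthetic Ac-/-NH2 FXIII (28–41) AP peptides (V34, L34, F34, W34, Y34) were used at 75–2500 µM final in 50 mM H3PO4, 100 mM NaCl, 0.1% PEG, pH 7.4, 25 °C. Recombinant human thrombin (6 nM–1 µM) started the reaction; aliquots were quenched with 12.5% H3PO4, keeping hydrolysis below 17% in 30 min. The (28–37) product was quantified by RP-HPLC against calibration curves. Initial velocities were fitted to V = Vmax/(1+Km/[S]), kcat taken from thrombin concentration, in triplicate.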

The target of experiment [2] is T2, human recombinant thrombin wild-type (WT) (Homo sapiens, UniProt P00734). The experiment can be described thus: HPLC-based kinetic assay of thrombin-catalyzed hydrolysis of FXIII. Type of experiment: biochemical. The following applies: WT IIa, pH 7.4, 25 °C, average of at least three independent experiments ± SEM. In short, it runs like this:
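Recombinant human thrombin hydrolysed acetylated, amidated FXIII (28–41) activation peptides with V, L, F, W or Y at position 34 (final 75–2500 µM). Reactions ran at 25 °C in 50 mM H3PO4, 100 mM NaCl, 0.1% PEG, pH 7.4, with 6 nM–1 µM thrombin, and kept <17% hydrolysis in 30 min. Timed aliquots were quenched with 12.5% H3PO4. The (28–37) product was quantified by C18 RP-HPLC against calibration curves, giving initial velocities. These were fit to V = Vmax/(1 + Km/[S]), and kcat came from thrombin concentration. Runs were in triplicate.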

Experiment [3] concerns the target T3, human recombinant thrombin I174A (Homo sapiens, UniProt P00734, I542A). The experiment can be described thus: HPLC-based kinetic assay of FXIII AP hydrolysis, I174A thrombin. In kind it is biochemical. The conditions noted are these: for kcat/Km / Km / kcat: I174A IIa, HPLC assay, pH 7.4, 25 °C, average of at least three independent experiments ± SEM; for Km / kcat: SEM. Put shortly:
as §1

Experiment [4] addresses T3, human recombinant thrombin I174A. The following applies: cited from earlier work; for Km / kcat / kcat/Km: I174A IIa, mean ± SEM; for Km / kcat: SEM.
Experiment [5] addresses human recombinant thrombin W60dA (Homo sapiens, UniProt P00734, W413A). The following applies: W60dA IIa, mean ± SEM, cited from earlier work; for Km / kcat: SEM.
For experiment [6], the target named is T2, human recombinant thrombin wild-type (WT). The following applies: WT IIa, mean ± SEM, cited from earlier work; for Km / kcat: SEM.
Experiment [7] has as its target human recombinant thrombin W215A (Homo sapiens, UniProt P00734, W590A). The following applies: cited from earlier work; for Km / kcat / kcat/Km: W215A IIa, mean ± SEM; for Km / kcat: SEM; for fold reduction of kcat/Km relative to WT thrombin: prior studies.
Experiment [8] has as its target T1, human recombinant thrombin L99A. The following applies: cited from earlier work; for Km / kcat / kcat/Km: L99A IIa, mean ± SEM; for Km / kcat: SEM.
For experiment [9], the target named is human recombinant thrombin W215A/E217A (WE) (Homo sapiens, UniProt P00734, E592A/W590A). The conditions noted are these: cited from earlier work; for Km / kcat / kcat/Km: WE (W215A/E217A) IIa, mean ± SEM; for Km / kcat: SEM; for fold decrease in Km relative to WT thrombin: WE thrombin.
Experiment [10] has as its system human recombinant thrombin Y60aA. The conditions noted are these: cited from earlier work; for Km / kcat / kcat/Km: Y60aA IIa, mean ± SEM; for Km / kcat: SEM; for fold decrease in kcat relative to WT thrombin / fold increase in Km relative to WT thrombin: Y60aA thrombin.
Experiment [11] relates to WT recombinant human thrombin. The experiment in a line: Gel electrophoresis. The following applies: 1 µM FXIII variant, 30 nM thrombin, 37°C. In kind it is biochemical. Put shortly: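 Full-length FXIII-A V34X variants were expressed GST-tagged in E. coli BL21(DE3) Gold by auto-induction, then freed from the tag by on-column PreScission digestion. 1 µM variant was incubated with 30 nM WT recombinant human thrombin at 37°C. Aliquots were taken at 1–30 min, quenched with 6 µM PPACK plus reducing buffer, and frozen at −80°C. Samples ran on 8% SDS-PAGE with Coomassie stain; densitometry followed the 83 kDa intact and 79 kDa cleaved bands.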

As usually defined, the kcat/Km is the second-order rate constant that governs catalysis at low substrate concentration. The Km is the concentration of substrate that gives half-maximal velocity. The kcat is the maximal rate divided by the concentration of active sites. On to “Ac-TVELQGYVPRGVNL-NH2 [FXIII (28–41) Y34 AP]”, for which the figures for the kcat/Km in experiment [1], in experiment [2] and in [3] were 39000 ± 9800 M⁻¹ s⁻¹, 4600 ± 900 M⁻¹ s⁻¹ and 3300 ± 2000 M⁻¹ s⁻¹, respectively. The Km in experiment [1] (SEM) was found to be 347 ± 80 µM; in [2] (SEM), 484 ± 88 µM; in [3] it was 349 ± 120 µM. Besides, the kcat was determined as 13.5 ± 1.4 s⁻¹ in [1] (SEM), 2.23 ± 0.18 s⁻¹ in experiment [2] (SEM) and 1.17 ± 0.16 s⁻¹ in [3]. Also, the “fold decrease in Km relative to WT thrombin” value in experiment [3] (I174A thrombin, current work) is given as 1.4 fold. Also, the “fold decrease in kcat relative to WT thrombin” value in experiment [3] (I174A thrombin, current work) was determined as 2 fold.
In the case of “Ac-TVELQGLVPRGVNL-NH2 [FXIII (28–41) L34 AP]”, the Michaelis constant (Km) in [4] is 1110 ± 247 µM; in experiment [5], 1000 ± 201 µM; in [6] it was 315 ± 42 µM; in [7], 3620 ± 470 µM; in [8], 1930 ± 354 µM; in experiment [9], 142 ± 28 µM. Also, the Km in experiment [10] is 696 ± 116 µM. The kcat in [4] was 10.2 ± 0.04 s⁻¹; in experiment [5], 5.07 ± 0.021 s⁻¹; in [6], 22.9 ± 0.003 s⁻¹; in experiment [7], 5.31 ± 0.002 s⁻¹; in [8] it was 5.94 ± 0.02 s⁻¹; in [9], 0.052 ± 0.003 s⁻¹. Further, the kcat in experiment [10] is 0.37 ± 0.012 s⁻¹. The kcat/Km is 9100 ± 2000 M⁻¹ s⁻¹ in experiment [4]; 5100 ± 1000 M⁻¹ s⁻¹ in experiment [5]; 73000 ± 1200 M⁻¹ s⁻¹ in experiment [6]; 1500 ± 200 M⁻¹ s⁻¹ in [7]; 3100 ± 200 M⁻¹ s⁻¹ in experiment [8]; 370 ± 100 M⁻¹ s⁻¹ in experiment [9]. Moreover, the kcat/Km in experiment [10] is 530 ± 120 M⁻¹ s⁻¹. The “fold decrease in kcat relative to WT thrombin” value is listed as 2 fold in experiment [4] (I174A thrombin), 3–4 fold in experiment [8] (L99A thrombin) and 54 to 61 fold in experiment [10]. In addition, in experiment [8] (L99A thrombin), the “fold advantage in kcat/Km relative to V34” value is on record as 7 fold. Also, the “fold decrease in Km relative to WT thrombin” value in experiment [9] was 2 fold. In addition, the “fold increase in Km relative to WT thrombin” value in experiment [10] is reported as 2 fold.
In the case of “Ac-TVELQGFVPRGVNL- NH2 [FXIII (28–41) F34 AP]”, the Km in experiment [5] was 435 ± 98 µM; in [6] it was 442 ± 93 µM; in experiment [7] it was 437 ± 81 µM; in experiment [8], 570 ± 125 µM; in [3], 920 ± 88 µM; in experiment [9], 190 ± 43 µM. The kcat in experiment [5] was 1.46 ± 0.15 s⁻¹; in experiment [6], 6.27 ± 0.54 s⁻¹; in [7], 1.97 ± 0.14 s⁻¹; in [8], 2.71 ± 0.3 s⁻¹; in experiment [3], 6.08 ± 0.25 s⁻¹; in experiment [9] it was 0.07 ± 0.007 s⁻¹. The kcat/Km in [5] was 3400 ± 800 M⁻¹ s⁻¹; in experiment [6] it was 14000 ± 3000 M⁻¹ s⁻¹; in experiment [7], 4500 ± 900 M⁻¹ s⁻¹; in experiment [8], 4800 ± 120 M⁻¹ s⁻¹; in experiment [3], 6600 ± 690 M⁻¹ s⁻¹; in experiment [9], 360 ± 80 M⁻¹ s⁻¹. Also, the figures for the “fold decrease in kcat relative to WT thrombin” value in [7] (W215A thrombin) and in experiment [8] (L99A thrombin) were 3 fold and 2 fold, respectively. Also, in [7] (W215A thrombin), the “fold reduction of kcat/Km relative to WT thrombin” value is 3 fold. Further, the “fold decrease in Km relative to WT thrombin” value in [9] was 2 fold.
For the molecule “Ac-TVELQGVVPRGVNL-NH2 [FXIII (28–41) V34 AP]”, the Michaelis-Menten constant (Km) in experiment [4] was 204 ± 36 µM; in experiment [5], 1380 ± 422 µM; in experiment [6] it was 298 ± 42 µM; in experiment [7], 2370 ± 372 µM; in experiment [8], 2070 ± 414 µM; in experiment [9], 745 ± 98 µM. Moreover, the Michaelis constant (Km) in experiment [10] is 678 ± 120 µM. Besides, the kcat in [4] is 5.37 ± 0.01 s⁻¹; in experiment [5], 0.86 ± 0.046 s⁻¹; in [6], 2.57 ± 0.005 s⁻¹; in [7] it was 5.53 ± 0.017 s⁻¹; in experiment [8] it was 0.89 ± 0.07 s⁻¹; in experiment [9], 0.117 ± 0.008 s⁻¹. Also, the kcat in [10] was 0.048 ± 0.0032 s⁻¹. Further, the kcat/Km is 26000 ± 100 M⁻¹ s⁻¹ in experiment [4]; 630 ± 190 M⁻¹ s⁻¹ in [5]; 8600 ± 1000 M⁻¹ s⁻¹ in [6]; 2300 ± 700 M⁻¹ s⁻¹ in experiment [7]; 430 ± 100 M⁻¹ s⁻¹ in experiment [8]; 160 ± 20 M⁻¹ s⁻¹ in experiment [9]. The kcat/Km in experiment [10] is 71 ± 13 M⁻¹ s⁻¹. In [4] (I174A thrombin), the “fold increase in kcat relative to WT thrombin” value is given as 2 fold. In addition, the “fold reduction of kcat/Km relative to WT thrombin” value in experiment [7] (W215A thrombin) was 4 fold. Further, the “fold decrease in kcat relative to WT thrombin” value in [8] (L99A thrombin) is given as 3–4 fold; in experiment [10], 54 to 61 fold. Also, the “fold increase in Km relative to WT thrombin” value in experiment [10] is 2 fold.

B1: FXIII V34: full-length recombinant FXIII-A V34 expressed in E. coli (protein, UniProt P00488 1-732, looked up)
chain: MSETSRTAFGGRRAVPPNNSNAAEDDLPTVELQGVVPRGVNLQEFLNVTSVHLFKERWDTNKVDHHTDKYENNKLIVRRGQSFYVQIDFSRPYDPRRDLFRVEYVIGRYPQENKGTYIPVPIVSELQSGKWGAKIVMREDRSVRLSIQSSPKCIVGKFRMYVAVWTPYGVLRTSRNPETDTYILFNPWCEDDAVYLDNEKEREEYVLNDIGVIFYGEVNDIKTRSWSYGQFEDGILDTCLYVMDRAQMDLSGRGNPIKVSRVGSAMVNAKDDEGVLVGSWDNIYAYGVPPSAWTGSVDILLEYRSSENPVRYGQCWVFAGVFNTFLRCLGIPARIVTNYFSAHDNDANLQMDIFLEEDGNVNSKLTKDSVWNYHCWNEAWMTRPDLPVGFGGWQAVDSTPQENSDGMYRCGPASVQAIKHGHVCFQFDAPFVFAEVNSDLIYITAKKDGTHVVENVDATHIGKLIVTKQIGGDGMMDITDTYKFQEGQEEERLALETALMYGAKKPLNTEGVMKSRSNVDMDFEVENAVLGKDFKLSITFRNNSHNRYTITAYLSANITFYTGVPKAEFKKETFDVTLEPLSFKKEAVLIQAGEYMGQLLEQASLHFFVTARINETRDVLAKQKSTVLTIPEIIIKVRGTQVVGSDMTVTVEFTNPLKETLRNVWVHLDGPGVTRPMKKMFREIRPNSTVQWEEVCRPWVSGHRKLIASMSSDSLRHVYGELDVQIQRRPSM
modifications: full-length
In the case of B1, the “time at which cleavage started to be visible” value in [11] (SDS-PAGE) is 2 min. In addition, in [11] (SDS-PAGE densitometry), the “cleavage of full-length FXIII by thrombin at 10 min” value was found to be 50% and the “time to full cleavage of full-length FXIII” value is recorded as about 30 min.
